# Screens (PubChem BioAssay)
# UCH37 DUB inh = blocks the human deubiquitinase UCH37; purified proteasome/UCH37, Ub-AMC cleavage fluorescence; 330,000 tested, 0.33% active; inhibition, % (test concentration not listed); AID 588478;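 active = mean inhibition over replicate wells above about 20%, limit read from the data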;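 note: 0% = compound-free wells with enzyme and 100% = wells lacking proteasome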
# Target sequence (Q9Y5K5 whole entry, looked up): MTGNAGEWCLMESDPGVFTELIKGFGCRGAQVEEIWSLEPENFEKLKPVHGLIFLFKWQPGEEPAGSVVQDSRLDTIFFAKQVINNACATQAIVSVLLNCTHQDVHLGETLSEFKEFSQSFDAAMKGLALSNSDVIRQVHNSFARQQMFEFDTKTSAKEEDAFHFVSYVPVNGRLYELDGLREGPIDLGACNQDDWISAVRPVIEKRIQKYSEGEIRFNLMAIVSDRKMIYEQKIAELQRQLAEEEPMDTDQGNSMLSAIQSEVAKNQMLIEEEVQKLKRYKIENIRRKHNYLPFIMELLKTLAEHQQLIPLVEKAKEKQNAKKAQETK
#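 Test system – human UCH37 enzyme supplied as purified proteasome complex · Incubation – 30 min preincubation with enzyme, 25 min cleavage at room temperature · Detection – AMC fluorescence from Ub-AMC cleavage, excitation 355 nm, emission 460 nm · Benchmarks – no-proteasome wells (full inhibition) and compound-free wells (no inhibition)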
# CRFBP-R2 agonist = agonists of human CRF-binding protein/CRF-R2 receptor complex; 350,000 tested, 0.46% active; HEK293 CRF-R2/CRF-BP, calcium dye fluorescence (FLIPR); percent of saturating CRF peptide response; activation, % at 13.2 µM;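 active = activation of at least 50%, plus an integration ratio under a set limit after plate pattern correction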;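 note: plate controls were neutral control wells without compound for no effect and CRF at EC100 for full effect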
# CRFBP-R2 block = blocks CRF-induced signaling of the CRF-BP/CRF-R2 complex; HEK293 CRF-R2/CRF-BP, CRF-induced calcium fluorescence; inhibition, % at 11.8 µM; 350,000 tested, 0.59% active; AID 588475;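 active = inhibition of the ligand-induced calcium signal above about 50% at the single tested concentration, limit read from the data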
# MIN6 prolif = MIN6 beta-cell proliferation induction; MIN6 cells proliferation, ATPlite luminescence, 48 h; cells starved in 0.2% serum; 100% = growth in 10% serum; proliferation, % at 10 µM; 330,000 tested, 0.29% active;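 active = compounds whose signal lies at least 3.5 SD above the mean of all wells on their plate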;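 note: 0% = DMSO-treated cells in low-serum medium and 100% = 10% serum control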
# hiPSC survival = increases survival of single human iPS cells; survival enhancement, % at 20 µM; hiPSC single-cell survival, ATPlite luminescence; 100% = ROCK inhibitor wells, 0% = DMSO; 360,000 tested, 0.044% active; in the data active = survival enhancement above about 18%;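 note: cells exposed to compounds for 16 hours before the ATP read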
# H9c2 protect = protects H9c2 cardiomyocytes from peroxide injury. H2O2 injury protection, ATPLite, 2 h. protection from H2O2 cell death, % at 20 µM. 360,000 tested, 0.63% active;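 active = compounds giving at least 50% protection of heart cells from peroxide-induced death in the single-dose screen, raw or plate-pattern-corrected value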;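 note: 0% = DMSO wells with peroxide and 100% = DMSO wells without peroxide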
# * marks the source's active call; other numbers are inactive results; i = inactive; nt = no result shown. A selection: hits, their analogues and other compounds. The true share with any hit is near 2.1%.
SMILES,UCH37 DUB inh,CRFBP-R2 agonist,CRFBP-R2 block,MIN6 prolif,hiPSC survival,H9c2 protect
CCOc1ccc2cc(C#N)c(SCC(=O)N3CCOCC3)nc2c1,-101,1,-21,-2,-3,4
O=C(NC1CCCCC1)C(c1ccc2ncccc2c1)N(Cc1ccccc1)C(=O)c1ccc2c(c1)OCCO2 (stereo unspecified),3,-3,-61,-2,-1,53*
COC(=O)c1sc(SC)c(S(=O)(=O)C(C)C)c1NN=C(C#N)S(=O)(=O)c1ccccn1,10,nt,nt,nt,nt,nt
CC(NC(=O)Cn1nc(-c2ccccc2)c2ccccc2c1=O)c1ccccc1 (stereo unspecified),0,-4,25,1,-1,9
C=CCOC(=O)C1=C(C)NC2(O)c3ccccc3C(=O)C12O (stereo unspecified),11,2,69*,0,-3,3
Cc1cc(C)nc(NN=Cc2cn[nH]c2-c2ccc(F)cc2)n1,5,nt,nt,nt,nt,nt
CC(=O)Nc1ccc(/C(C)=N/Nc2nc(Nc3cccc4ccccc34)nc(N3CCOCC3)n2)cc1,nt,1,-42,-6,0,63*
O=[N+]([O-])c1cccc(S(=O)(=O)c2ccc(NCCOCCO)c([N+](=O)[O-])c2)c1,3,0,5,1,0,-14
O=c1[nH]c2cccnc2c2ccsc12,-18,-1,5,1,-2,58*
COc1ccc(CN(C)CCCn2cnc3c(OC)ncnc32)cc1OC,nt,0,-3,nt,25*,0
N#Cc1c(-c2cccnc2)cc(-c2ccccc2)nc1N,i,-3,-9,1,-1,-1
Cc1ccsc1C=NNC(=O)Cn1nc(C)c([N+](=O)[O-])c1C,8,nt,nt,nt,nt,nt
C[C@@H](C(=O)Nc1nccs1)N1C(=O)C2CC=CCC2C1=O (stereo partly specified),-4,0,3,6,-2,7
COc1cccc(C=NNC(=O)CNC(=O)c2cccs2)c1O,-1,nt,nt,nt,nt,nt
Cc1[nH]c2ccccc2c1C(=O)CSc1ccc(Cl)cc1,-1,-2,-8,-3,0,-10
CN1C(=O)c2cccc3c(N(C)C)ccc(c23)C1=O,5,55*,-44,2,1,6
Cc1ccc(NC(=O)CCC(=O)NN=Cc2cccs2)cc1,4,nt,nt,nt,nt,nt
CSCCOC(=O)COc1ccc(C=NNC(=O)c2c(Cl)cnn2C)cc1,3,nt,nt,nt,nt,nt
CCOC(=O)COc1cc(OCC(=O)OCC)c2c3c(c(=O)oc2c1)CCCC3,-120,0,2,-2,0,64*
CC(=O)Nc1ccc(C(=O)NN=Cc2ccc(F)cc2)cc1,1,nt,nt,nt,nt,nt
CCN1CCc2c(sc(NC(=O)c3ccc(S(=O)(=O)N4CCCC4)cc3)c2C(=O)NC)C1,5,2,-16,-6,0,-14
CCOC(=O)c1cnc(SC)nc1Oc1cccc(NC(=O)c2cccc(Cl)c2Cl)c1,6,1,-3,0,-2,71*
COc1ccc(-n2nnnc2SCC(=O)c2ccc(O)c(O)c2)cc1,5,0,-10,-3,-2,60*
O=c1[nH]nc(Cc2ccc([N+](=O)[O-])cc2)c2ccccc12,3,-1,-1,-3,-1,64*
CN(C)c1nc(-c2ccccn2)nnc1-c1ccccc1,3,0,1,0,-1,67*
SMILES,UCH37 DUB inh,CRFBP-R2 agonist,CRFBP-R2 block,MIN6 prolif,hiPSC survival,H9c2 protect
Cn1cnnc1SCc1ccc(C(=O)N=Nc2c(O)n(Cc3ccc(Cl)cc3)c3ccccc23)cc1,8,-2,11,0,-1,54*
Nc1c(C(=O)c2ccc(Cl)cc2)sc2nsc(SCCN3CCOCC3)c12,6,92*,-73,-3,0,-9
O=C(NN=Cc1cccs1)c1n[nH]c2c1CCCC2,5,nt,nt,nt,nt,nt
O=[N+]([O-])c1ccc(N/N=C/c2sc(N3CCOCC3)nc2-c2ccccc2)c(S(=O)(=O)Nc2ccc(Cl)cc2)c1,nt,83*,-55,nt,0,-19
Cc1ccc(CC(=O)NCCCc2ccccc2)cc1,2,-4,60*,0,9,-3
COc1ccc(NC(=O)c2cc(C(=O)Nc3ccc(OC)cc3OC)cc([N+](=O)[O-])c2)c(OC)c1,7,7,50*,-2,0,4
COC(=O)c1ccc(OCC(=O)Nc2ccccc2C(=O)NC2CC2)cc1,nt,4,3,6,0,57*
CC(C)Sc1snnc1-c1ccccc1,4,-1,54*,0,-1,-2
O=C(Nc1cccc(Cl)c1)c1cccc(Oc2ccc([N+](=O)[O-])cc2Cl)c1,0,0,-6,-6,0,-29
CCN(CC)C(=O)c1c[nH]c2ccc(S(=O)(=O)Nc3cc(C)cc(C)c3)cc2c1=O,-7,125*,-106,0,1,4
CC(CCc1ccccc1)=NNC(=O)C1C2CCCCC21 (stereo unspecified),-2,nt,nt,nt,nt,nt
CCC(C)(C(=O)NC1CCCC1)N(Cc1cccs1)C(=O)Cc1cccs1 (stereo unspecified),4,-1,-6,0,-2,13
N#CC(=NNc1cccc(Cl)c1)C(=O)c1ccccc1,7,nt,nt,nt,nt,nt
CCCNC(=O)c1ccccc1NC(=O)COc1cccc2c1OC(C)(C)C2,-2,-3,25,5,0,13
Cc1cc(C(=O)CN2C(=O)NC(C)(CC(C)C)C2=O)c(C)n1-c1ccc2c(c1)OCO2 (stereo unspecified),4,-3,80*,0,1,1
CCOc1cc(C=NNC(=O)Cc2ccccc2)ccc1OCC(=O)Nc1ccc(C)c(C)c1,-6,nt,nt,nt,nt,nt
COc1ccc(CC(=O)NN=Cc2ccc(C)s2)cc1,6,nt,nt,nt,nt,nt
NC1=NC[C@@H](CC2CCCCC2)N1CCc1cc(C(F)(F)F)cc(C(F)(F)F)c1,6,78*,-34,-5,-4,-49
O=C(O)c1ccc(NC2=C(Cl)C(=O)c3ccccc3C2=O)cc1,16,-7,101*,-7,0,-17
CC/C(C)=N\N=C\c1c(O)n(CC)c2cc(C3=NNC(=O)CC3)ccc12,nt,1,-31,-1,-1,61*
CCC(=O)Oc1ccc2c(C)cc(=O)oc2c1C,-274,4,-6,-1,2,59*
COc1ccc(O[C@H]2C=C[C@@H](c3ccccc3)O[C@@H]2CON=CC[C@@H]2C=C[C@H](OC(C)=O)[C@@H](COC(C)=O)O2)cc1,1,nt,nt,nt,nt,nt
O=C(/C=C/c1cn(CC(O)CN2CCCCC2)c2ccccc12)c1cccs1 (stereo unspecified),2,63*,-80,nt,-4,-7
Cc1ccc(S(=O)(=O)N2[C@@H](c3ccc(Br)cc3)C(C(=O)O)=CC[C@H]2c2cccc(C)c2)cc1,1,-2,86*,-2,1,-2
COC(=O)CNC(=O)COC(=O)/C=C/c1cccs1,7,-3,16,-2,1,10
